Where a SMILES comes first, the peptide text is derived from it. [ ]: non-standard residue; d: D form. The star is where a group is joined. Tyr(Nα,Nα-allyl2) = C=CCN(CC=C)[C@@H](Cc1ccc(O)cc1)C(=O)*; Aib = CC(C)(N)C(=O)O
What was measured:
Mus musculus [1] = species on record: Mus musculus; test: The compound was evaluated for antinociceptive potency using abdominal stretch assay in mice; format: functional, Abdomen; parameters: unit not given here
Procedure, shortened: (§1)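 Mouse antinociception by abdominal stretch or tail flick assay. Test compound given icv. ED50 in nmol/mouse with 95% confidence limits.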

Cavia porcellus [2] = species on record: Cavia porcellus; test: Antagonistic activity against EK in guinea pig ileal longitudinal muscle (GPI); format: functional, Muscle tissue
Procedure, shortened: (§2)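 Electrically stimulated guinea pig ileal longitudinal muscle or mouse vas deferens. Test ligand incubated 15 min before standard agonist challenge (morphine, ethylketazocine or DADLE). Ligand at 100 nM, or at 10, 20 or 30 nM when it had agonist activity, kept at or below its ED20.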

Mus musculus [3] = species on record: Mus musculus; test: Antagonistic activity against DADLE in smooth muscle preparation (MVD); format: functional, Muscle tissue; procedure, shortened: as §2
Mus musculus [4] = species on record: Mus musculus; test: Antagonistic activity against morphine in smooth muscle preparation (MVD); format: functional, Muscle tissue; procedure, shortened: as §2
Cavia porcellus [5] = species on record: Cavia porcellus; test: The compound was tested for opioid agonist activity against guinea pig ileal longitudinal muscle (GPI); format: functional, Muscle tissue
Procedure, shortened: (§3)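 Electrically stimulated guinea pig ileal longitudinal muscle and mouse vas deferens. For full agonists, 4-6 concentrations gave concentration-response curves compared with standard agonists in the same preparation. IC50 is the concentration giving a half-maximal response, with 95% confidence limits.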

Mus musculus [6] = species on record: Mus musculus; test: The compound was tested for opioid agonist activity against mouse vas deferens (MVD); format: functional; procedure, shortened: as §3
Cavia porcellus [7] = species on record: Cavia porcellus; test: Antagonistic activity against morphine in guinea pig ileal longitudinal muscle (GPI); format: functional, Muscle tissue; procedure, shortened: as §2
Cavia porcellus [8] = species on record: Cavia porcellus; test: The compound was evaluated for antagonistic activity by incubating with the smooth muscle preparation (GPI) for 15 min prior to testing with morphine; format: functional, Muscle tissue; procedure, shortened: as §2
Mus musculus [9] = species on record: Mus musculus; test: The compound was evaluated for antagonistic activity by incubating with the smooth muscle preparation (MVD) for 15 min prior to testing with morphine; format: functional, Muscle tissue; procedure, shortened: as §2
Mus musculus [10] = species on record: Mus musculus; test: The compound was evaluated for antagonistic activity by incubating with the smooth muscle preparation (MVD) for 15 min prior to testing with DADLE; format: functional, Muscle tissue; procedure, shortened: as §2
Cavia porcellus [11] = species on record: Cavia porcellus; test: The compound was evaluated for antagonistic activity by incubating with the smooth muscle preparation (GPI) for 15 min prior to testing with Ethylketazocine (EK); format: functional, Muscle tissue; procedure, shortened: as §2
Mus musculus [12] = species on record: Mus musculus; test: The compound was evaluated for antinociceptive potency using tail flick assay in mice; format: functional; procedure, shortened: as §1
[13] = target: Kappa-type opioid receptor (Cavia porcellus, UniProt P41144); test: The compound was evaluated for binding affinity against the opioid receptor kappa in guinea pig brain membranes using [3H]- U-69,593; format: cell membranes, Membrane
Procedure, shortened: (§4)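 Competition binding on guinea pig brain membranes. δ sites labelled with [3H]DPDPE, μ with [3H]DAMGO, κ with [3H]U69593. A footnote also describes κ labelling with [3H]ethylketazocine in the presence of 1 µM DAMGO.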

Mu-type opioid receptor [14] = target: T1, Mu-type opioid receptor (Cavia porcellus, UniProt P97266); test: The compound was evaluated for binding affinity against opioid receptor mu in guinea pig brain membranes using [3H]- DAMGO as ligand; format: cell membranes, Membrane; procedure, shortened: as §4
[15] = target: Mu-type opioid receptor (Cavia porcellus) (UniProt P97266); test: Selectivity for mu to delta opioid receptors was determined
[16] = test system: Delta-type opioid receptor; test: Selectivity for kappa to delta opioid receptors was determined; settings: Cavia porcellus
[17] = The compound was evaluated for binding affinity against Opioid receptor delta 1 in guinea pig brain membrane using [3H]- DPDPE as ligand
Opioid receptor = Opioid receptor (Mus musculus, UniProt P42866+P32300+P33534); test: Compound was tested for agonistic activity against the opioid receptor in electrically stimulated mouse vas deference; format: functional; procedure, shortened: as §3
Cavia porcellus [18] = species on record: Cavia porcellus; test: Opiod agonistic activity against delta enriched smooth muscle preparation; format: functional; settings: Muscle tissue
Mus musculus [19] = species on record: Mus musculus; test: The compound was evaluated for antinociceptive potency using abdominal stretch assay in mice.; format: functional, Abdomen; procedure, shortened: as §1
Mus musculus [20] = species on record: Mus musculus; test: The compound was tested for antagonizing the antinociceptive potency of U-50,488H using abdominal assay in mice.(values in the parenthesis indicate 95% confidence limits); format: functional, Abdomen
Mus musculus [21] = species on record: Mus musculus; test: The compound was tested for antagonizing the antinociceptive potency of DPDPE using abdominal assay in mice.(values in the parenthesis indicate 95% confidence limits); format: functional, Abdomen
Mus musculus [22] = species on record: Mus musculus; test: Effect of the opioid antagonist (norbinaltorphimine, kappa) on the antinociceptive potency using abdominal stretch assay in mice.; format: functional, Abdomen
Procedure, shortened: (§5)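 Mice pretreated sc with β-FNA 20 µmol/kg 24 h before, norBNI 12 µmol/kg 2 h before, or NTI 44 µmol/kg 0.5 h before. Test compound then given icv in the abdominal stretch or tail flick assay. ED50 ratio is pretreated ED50 divided by control ED50, with 95% confidence limits.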

Mu-type opioid receptor [23] = target: T1, Mu-type opioid receptor; test: The compound was evaluated for binding affinity against Opioid receptor mu 1 in guinea pig brain membranes; format: cell membranes, Membrane; procedure, shortened: as §4
Mus musculus [24] = species on record: Mus musculus; test: The compound was tested for antagonizing the antinociceptive potency of morphine using abdominal assay in mice.(values in the parenthesis indicate 95% confidence limits); format: functional, Abdomen
Mus musculus [25] = species on record: Mus musculus; test: The compound was tested for antagonizing the antinociceptive potency of DSLET using abdominal assay in mice.(values in the parenthesis indicate 95% confidence limits); format: functional, Abdomen
Mus musculus [26] = species on record: Mus musculus; test: Effect of the opioid antagonist (naltrindole, delta) on the antinociceptive potency using tail flick assay; format: functional; procedure, shortened: as §5
Mus musculus [27] = species on record: Mus musculus; test: Effect of the opioid antagonist (naltrindole, delta) on the antinociceptive potency using abdominal stretch assay in mice; format: functional, Abdomen; procedure, shortened: as §5
Mus musculus [28] = species on record: Mus musculus; test: Effect of the opioid antagonist (beta-funaltrexamine, mu) on the antinociceptive potency using abdominal stretch assay in mice.; format: functional, Abdomen; procedure, shortened: as §5
Mus musculus [29] = species on record: Mus musculus; test: The compound was tested for antagonizing the antinociceptive potency of DSLET using abdominal assay in mice.; format: functional, Abdomen
Procedure, shortened: (§6)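 Mice, abdominal stretch assay. Agonist peak times after icv dosing: DSLET 10 min, DPDPE 20 min, U50488H 15 min, morphine 30 min. Read-out is the agonist ED50 ratio with 95% confidence limits.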

Mus musculus [30] = species on record: Mus musculus; test: The compound was tested for antagonizing the antinociceptive potency of morphine using abdominal assay in mice; format: functional, Abdomen; procedure, shortened: as §6
Mus musculus [31] = species on record: Mus musculus; test: Effect of the opioid antagonist (norbinaltorphimine, kappa) on the antinociceptive potency using tail flick assay in mice; format: functional
Procedure, shortened: (§7)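 Mice, tail flick assay. Antagonist given sc beforehand: beta-FNA 20 µmol/kg 24 h before, or norBNI 12 µmol/kg 2 h before. Test compound then given icv. ED50 ratio = ED50 of test compound in pretreated mice divided by control ED50, with 95% confidence limits.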

Mus musculus [32] = species on record: Mus musculus; test: The compound was tested for antagonizing the antinociceptive potency of DPDPE using abdominal assay in mice.; format: functional, Abdomen; procedure, shortened: as §6
Cavia porcellus [33] = species on record: Cavia porcellus; test: Opiod agonistic activity against delta enriched smooth muscle preparation.; format: functional; settings: Muscle tissue
Mus musculus [34] = species on record: Mus musculus; test: The compound was tested for antagonizing the antinociceptive potency of U-50,488H using abdominal assay in mice; format: functional, Abdomen; procedure, shortened: as §6
Mus musculus [35] = species on record: Mus musculus; test: Effect of the opioid antagonist (beta-funaltrexamine, mu) on the antinociceptive potency using tail flick assay in mice.(values in the parenthesis indicate 95% confidence limits); format: functional; procedure, shortened: as §7

Sequence of Kappa-type opioid receptor (P41144 whole entry): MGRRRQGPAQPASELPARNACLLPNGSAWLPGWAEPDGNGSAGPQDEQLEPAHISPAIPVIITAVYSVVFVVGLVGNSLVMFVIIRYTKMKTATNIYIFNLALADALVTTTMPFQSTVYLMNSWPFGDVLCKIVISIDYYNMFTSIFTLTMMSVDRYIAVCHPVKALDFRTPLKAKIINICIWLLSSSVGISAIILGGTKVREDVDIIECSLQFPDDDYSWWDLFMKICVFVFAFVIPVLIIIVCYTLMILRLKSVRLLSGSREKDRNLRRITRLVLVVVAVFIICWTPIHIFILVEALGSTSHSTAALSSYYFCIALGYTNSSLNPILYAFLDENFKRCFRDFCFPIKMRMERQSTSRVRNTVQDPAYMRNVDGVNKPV
Sequence of Mu-type opioid receptor (Cavia porcellus) (P97266 whole entry): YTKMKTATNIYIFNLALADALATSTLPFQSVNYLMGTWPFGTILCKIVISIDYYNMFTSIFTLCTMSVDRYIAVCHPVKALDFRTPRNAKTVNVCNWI
T1 sequence (P97266 whole entry): as above

Structure (SMILES)	ED50 (Mus musculus [1])	IC50 ratio (Cavia porcellus [2])	IC50 ratio (Mus musculus [3])	IC50 ratio (Mus musculus [4])	Max response (Cavia porcellus [5])	Max response (Mus musculus [6])	IC50 ratio (Cavia porcellus [7])	ED50 (Mus musculus [12])	Ki [13]	Ki (Mu-type opioid receptor [14])	Ratio [15]	Ratio [16]	IC50 (Opioid receptor)	further results
CN1CC[C@]23c4c5ccc(O)c4O[C@H]2c2c(c4ccccc4n2C)C[C@@]3(O)[C@H]1C5	0.01	0.5	1.2	1	9%	23%	0.7							
CN1CC[C@]23c4c5ccc(O)c4O[C@H]2c2oc4ccccc4c2C[C@@]3(O)[C@H]1C5					23%	41%								IC50 ratio (Cavia porcellus [8]): 0.5; IC50 ratio (Mus musculus [9]): 0.8; IC50 ratio (Mus musculus [10]): 10.2; IC50 ratio (Cavia porcellus [11]): 0.8
CSCC[C@H](NC(=O)[C@H](Cc1ccc(O)cc1)NC(=O)CNC(=O)CNC(=O)[C@H](Cc1ccccc1)NC(=O)[C@H](CC(C)C)NC(=O)[C@H](N)CO)C(=O)N[C@H](C(=O)O)[C@@H](C)O	0.0032							0.45 nmol/mouse						
Oc1ccc2c3c1O[C@H]1c4[nH]c5ccccc5c4C[C@H]4[C@@H](C2)N(C/C=C/c2ccccc2)CC[C@]314					2%	19%			> 1000 nM	> 1000 nM	> 9	> 9		IC50 ratio (Cavia porcellus [8]): 0.8; IC50 ratio (Mus musculus [9]): 1.1; IC50 ratio (Mus musculus [10]): 0.8; IC50 ratio (Cavia porcellus [11]): 0.9
C=CCN(CC=C)[C@@H](Cc1ccc(O)cc1)C(=O)NC(C)(C)C(=O)NC(C)(C)C(=O)N[C@@H](Cc1ccccc1)C(=O)N[C@@H](CC(C)C)C(=O)O ({Tyr(Nα,Nα-allyl2)}-[Aib][Aib]FL-OH)											> 29	> 29		Ki [17]: 35 nM
Oc1ccc2c3c1O[C@H]1c4[nH]c5ccccc5c4C[C@H]4[C@@H](C2)N(CCc2ccccc2)CC[C@]314		0.9	0.6	0.9	1900%		0.8	6.3 nmol/mouse	2620 nM	173 nM	8	120	179 nM	IC50 (Cavia porcellus [18]): 174 nM
Oc1ccc2c3c1O[C@H]1c4[nH]c5ccccc5c4C[C@@]4(O)[C@@H](C2)N(CC2CC2)CC[C@]314 [NALTRINDOLE]														ED50 (Mus musculus [19]): 0.04 nM
CN1CC[C@]23c4c5ccc(O)c4O[C@H]2c2[nH]c4ccccc4c2C[C@@]3(O)[C@H]1C5 [OXYMORPHINDOLE]		0.9	1.3	0.9	12%	65%	0.9				669	6380		ED50 (Mus musculus [19]): 0.019 nM; Ki [17]: 0.7 nM
Oc1ccc2c3c1O[C@H]1c4[nH]c5ccccc5c4C[C@H]4C(C2)NCC[C@]314		1.3	0.8	1	20%		0.6		5.3 nM	375 nM	71	176	85 nM	
Oc1ccc2c3c1O[C@H]1c4[nH]c5ccccc5c4C[C@@]4(O)C(C2)NCC[C@]314	1.1	0.8	0.9	0.7	41%		0.7	10.9 nmol/mouse	> 1000 nM		224	> 357	124 nM	ED50 ratio (Mus musculus [20]): 0.7; ED50 ratio (Mus musculus [21]): 2.5; ED50 ratio (Mus musculus [22]): 1.6; Ki (Mu-type opioid receptor [23]): > 1000 nM; ED50 ratio (Mus musculus [24]): 1.1; ED50 ratio (Mus musculus [25]): 5.4; IC50 (Cavia porcellus [18]): 121 nM; ED50 ratio (Mus musculus [26]): 1.6; ED50 ratio (Mus musculus [27]): 1.2; ED50 ratio (Mus musculus [28]): 0.9
Oc1ccc2c3c1O[C@H]1c4[nH]c5ccccc5c4C[C@@]4(O)[C@@H](C2)N(CCc2ccccc2)CC[C@]314	0.4	0.8	0.6	0.9	15%		0.8	2.2 nmol/mouse	> 1000 nM	> 1000 nM			171 nM	ED50 ratio (Mus musculus [29]): 2.8; ED50 ratio (Mus musculus [30]): 0.4; ED50 ratio (Mus musculus [31]): 21.6; ED50 ratio (Mus musculus [32]): 1.4; ED50 ratio (Mus musculus [22]): 5.5; IC50 (Cavia porcellus [33]): 76 nM; ED50 ratio (Mus musculus [26]): 3.2; ED50 ratio (Mus musculus [27]): 4; ED50 ratio (Mus musculus [28]): 1.3; ED50 ratio (Mus musculus [34]): 0.6; ED50 ratio (Mus musculus [35]): 5.8
CN1CC[C@]23c4c5ccc(O)c4O[C@H]2c2[nH]c4ccccc4c2C[C@H]3[C@H]1C5		0.5	4.2	0.9	9%	34%	1							

Reference: ChEMBL document CHEMBL1125360 (J Med Chem, 1992)
